The results in this text go back to article PMC4422293 (Drug Design, Development and Therapy, 2015).

Structures are written as SMILES. Like-named read-outs stand apart in the source and are kept apart here.

The nature of data set [1]: Surface plasmon resonance binding to immobilized 3-Lipid II. Summed up: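 SPR was run at 25°C on a Biacore T100. About 50 RU of farnesyl (3-isoprene) Lipid II was amine-coupled to a CM5 chip. Running buffer was 10 mM HEPES, 150 mM NaCl, 0.05% P20, pH 7.4 (±3 mM EDTA) with 10% DMSO. Screening injections were at 10 μM, with control-cell subtraction and 30 s regeneration in 50 mM NaOH. Kd came from binding isotherms, averaged over three assays.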
For orientation: SPR reads the build-up and loss of mass on a sensor chip optically.

The test system of data set [2] is Enterococcus faecium EF1509 (VRE). In words: MIC by broth dilution. It counts as cell-based. (In general: Dilution methods test growth across graded concentrations, often in twofold steps.)
Data set [3] relates to Acinetobacter baumannii BAA-1605. In words: MIC by broth dilution. It counts as cell-based. The following applies: BAA1605.
The subject of data set [4] is Enterobacter aerogenes ATCC 13048. In words: MIC by broth dilution. The format is cell-based. The conditions noted are these: Klebsiella aerogenes, ATCC13048.
Data set [5] deals with K. pneumoniae NR-15411 (KPC). In words: MIC by broth dilution. The format is cell-based. The following applies: Klebsiella pneumoniae.
The test system of data set [6] is Pseudomonas aeruginosa X13273. In words: MIC by broth dilution. It counts as cell-based.
Data set [7] has as its system Staphylococcus aureus 1094 (MRSA). In words: MIC by broth dilution. The format is cell-based.
Data set [8] deals with Enterobacter cloacae ATCC 13047. Briefly: MIC by broth dilution. The format is cell-based. The following applies: ATCC13047.
In another data set the test system is E. faecium F118 (VRE). Briefly: MIC by broth dilution. The following applies: Enterococcus faecium. It counts as cell-based.
The subject of data set [9] is Klebsiella pneumoniae NR-15410 (KPC). In words: MIC by broth dilution. It counts as cell-based.
In a further data set the test system is P. aeruginosa ATCC 27853. Briefly: MIC by broth dilution. It counts as cell-based. The conditions noted are these: Pseudomonas aeruginosa, ATCC27853.
For data set [10], the system named is S. aureus HFH-30123 (MRSA). Briefly: MIC by broth dilution. The format is cell-based. The following applies: Staphylococcus aureus.
A short description of data set [11]: Cytotoxicity against mammalian cells. The following applies: human, HeLa cells (ATCC CCL-2.2). It counts as cell-based. Summed up:
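HeLa cells (ATCC CCL-2.2) were exposed to the test compound for 72 h. CC50 is the concentration giving a half-maximal decrease in viability, averaged over two replicate assays.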

The subject of data set [12] is Acinetobacter baumannii ATCC 19606. In words: MIC by broth dilution. The format is cell-based. The conditions noted are these: ATCC19606, Table 4, mean of three replicates.
In a further data set the test system is S. aureus. In words: Antibacterial activity / killing of S. aureus. The format is cell-based. The following applies: Staphylococcus aureus.
In data set [13] the test system is DNA, cell wall, protein, and lipid synthesis in S. aureus NCTC 8325. Briefly: Macromolecular synthesis assays, all pathways. The format is cell-based, Staphylococcus aureus.
The subject of data set [14] is Staphylococcus aureus (USA300) MRSA. In words: MIC by broth dilution. The format is cell-based. The following applies: Table S2; unit not given.
For data set [15], the system named is Staphylococcus aureus (VISA) ATCC 700699. Briefly: MIC by broth dilution. The following applies: Table S2; unit not given. It counts as cell-based.
The next data set deals with S. aureus (VISA) NRS22. In words: MIC by broth dilution. It counts as cell-based, Staphylococcus aureus. The following applies: Table S2; unit not given.
[16] abbreviates: read-out: Lipid II binding (Kd), Table 4, averages of three replicate assays.

Take `CCOc1ccc(-c2cc(C=CC=C3N(C)c4ccccc4C3(C)C)o[c+](-c3ccc(OCC)cc3)c2)cc1` [BAS00127537, 2,4-Bis-(4-ethoxy-phenyl)-6-[3-(1,3,3-trimethyl-1,3-dihydro-indol-2-ylidene)-propenyl]-pyranylium]: the “reduction in Lipid II-binding affinity compared to BAS00127538” value in data set [1] (from Table 1) is listed as ~ 15 fold.

As to `CN1/C(=C/C=C/c2cc(-c3ccccc3)cc(-c3ccccc3)[n+]2C)C(C)(C)c2ccccc21.F[B-](F)(F)F` [SF-5-219, 1-Methyl-2,4-diphenyl-6-((1E,3E)-3-(1,3,3-trimethylindolin-2-ylidene)prop-1-en-1-yl)pyridin-1-ium tetrafluoroborate], the minimum inhibitory concentration (MIC) – broadly, the least concentration at which growth counts as inhibited – is 0.5 mg/L in data set [2]; 8 mg/L in [3]; 32 mg/L in data set [4]; 32 mg/L in data set [5]; ≥ 32 mg/L in [6]; 1 mg/L in data set [7]. The minimum inhibitory concentration (MIC) in data set [8] is ≥ 32 mg/L; against E. faecium F118 (VRE), 5 mg/L; in data set [9], 32 mg/L; with P. aeruginosa ATCC 27853, ≥ 32 mg/L; in data set [10], 1 mg/L; in data set [12], 8 mg/L. In [1] (setting [16]), the Kd (commonly the constant that tells how readily two partners part at equilibrium) was 7.4 ± 3.08 µM. In addition, the CC50 (in general, the concentration at which the toxic effect on the cells reaches its halfway point) at 72 h in [11] stood at 0.25 mg/L.

Regarding `CC(C)[n+]1c(/C=C/C=C2/N(C)c3ccccc3C2(C)C)cc(-c2ccccc2)cc1-c1ccccc1.F[B-](F)(F)F` [SF-5-330, 1-Isopropyl-2,4-diphenyl-6-((1E,3E)-3-(1,3,3-trimethylindolin-2-ylidene)prop-1-en-1-yl)pyridin-1-ium tetrafluoroborate], the minimum inhibitory concentration (MIC) stood at 0.5 mg/L in [2]; 8 mg/L in data set [3]; 8 mg/L in data set [4]; 25.4 mg/L in data set [5]; 4 mg/L in data set [6]; 1 mg/L in [7]. Besides, the MIC in data set [8] is 16 mg/L; in the data set with S. aureus, 1 mg/L; in the data set with E. faecium F118 (VRE), 5 mg/L; in data set [9], 10 mg/L; against P. aeruginosa ATCC 27853, 8 mg/L; in data set [10] it was 1 mg/L. The molecule further had an MIC in data set [12] of 8 mg/L. In data set [1] (setting [16]), the Kd is 0.54 ± 0.16 µM. In addition, in data set [13], the “inhibition of macromolecular synthesis pathways” value is “inhibited all pathways at low concentrations”. In addition, the CC50 at 72 h in data set [11] stood at 0.33 mg/L.

In the case of `CC(C)C[n+]1c(/C=C/C=C2/N(C)c3ccccc3C2(C)C)cc(-c2ccccc2)cc1-c1ccccc1.F[B-](F)(F)F` [SF-5-331, 1-Isobutyl-2,4-diphenyl-6-((1E,3E)-3-(1,3,3-trimethylindolin-2-ylidene)prop-1-en-1-yl)pyridin-1-ium tetrafluoroborate], the MIC in data set [2] came out at 0.5 mg/L; in [3], 8 mg/L; in data set [4], 32 mg/L; in [5], 32 mg/L; in data set [6], 8 mg/L; in [7], 1 mg/L. Besides, the minimal inhibitory concentration (MIC) in data set [8] is 32 mg/L; against S. aureus, 1 mg/L; against E. faecium F118 (VRE), 2 mg/L; in [9], 16 mg/L; in the data set on P. aeruginosa ATCC 27853 it was 32 mg/L; in data set [10], 1 mg/L. In data set [12], this molecule came in with a minimal inhibitory concentration (MIC) of 8 mg/L. Besides, the Kd in data set [1] (setting [16]) is 0.34 ± 0.24 µM. For the same molecule, the “inhibition of macromolecular synthesis pathways” value in [13] is recorded as “inhibited all pathways at low concentrations”. The midpoint of cytotoxicity in data set [11], the CC50 at 72 h, lay at 0.26 mg/L.

As for `CN1/C(=C/C=C/c2cc(-c3ccccc3)cc(-c3ccccc3)[n+]2CCO)C(C)(C)c2ccccc21.F[B-](F)(F)F` [SF-5-332, 1-(2-Hydroxyethyl)-2,4-diphenyl-6-((1E,3E)-3-(1,3,3-trimethylindolin-2-ylidene)prop-1-en-1-yl)pyridin-1-ium tetrafluoroborate], the minimum inhibitory concentration (MIC) in [2] is 1 mg/L; in data set [3], 20.2 mg/L; in [4] it was ≥ 32 mg/L; in data set [5], ≥ 32 mg/L; in [6], ≥ 32 mg/L; in [7] it was 1 mg/L. Further, the MIC in data set [8] was ≥ 32 mg/L; with E. faecium F118 (VRE) it was 8 mg/L; in [9] it was ≥ 32 mg/L; in the data set on P. aeruginosa ATCC 27853 it was ≥ 32 mg/L; in [10] it was 1 mg/L; in [12], 20.2 mg/L. For the same molecule, the dissociation constant (Kd) in data set [1] (setting [16]) turned out to be 4.4 ± 3.02 µM. Moreover, the CC50 at 72 h in data set [11] was determined as 0.8 mg/L.

Turning to `CN(C)CC[n+]1c(/C=C/C=C2/N(C)c3ccccc3C2(C)C)cc(-c2ccccc2)cc1-c1ccccc1.F[B-](F)(F)F` [SF-5-334, 1-(2-(Dimethylamino)ethyl)-2,4-diphenyl-6-((1E,3E)-3-(1,3,3-trimethylindolin-2-ylidene)prop-1-en-1-yl) pyridin-1-ium tetrafluoroborate], the MIC in data set [2] is 8 mg/L; in [3], 32 mg/L; in data set [4], ≥ 32 mg/L; in [5] it was ≥ 32 mg/L; in [6] it was ≥ 32 mg/L; in [7] it was 16 mg/L. In addition, the MIC in data set [8] is ≥ 32 mg/L; in the data set on E. faecium F118 (VRE) it was 32 mg/L; in [9], ≥ 32 mg/L; in the data set with P. aeruginosa ATCC 27853 it was ≥ 32 mg/L; in data set [10], 16 mg/L; in data set [12], 32 mg/L. The Kd in data set [1] (setting [16]) came out at 1.9 ± 0.86 µM. Further, it took 2.25 mg/L to reach half-maximal cytotoxicity in data set [11] (CC50 at 72 h).

As to `CN[C@H](CC(C)C)C(=O)N[C@H]1C(=O)N[C@@H](CC(N)=O)C(=O)N[C@H]2C(=O)N[C@H]3C(=O)N[C@H](C(=O)N[C@H](C(=O)O)c4cc(O)cc(O)c4-c4cc3ccc4O)[C@H](O)c3ccc(c(Cl)c3)Oc3cc2cc(c3O[C@@H]2O[C@H](CO)[C@@H](O)[C@H](O)[C@H]2O[C@H]2C[C@](C)(N)[C@H](O)[C@H](C)O2)Oc2ccc(cc2Cl)[C@H]1O` [Vancomycin], the figures for the “Antibacterial activity (MIC)” value (in data set [14]; in data set [15]; with S. aureus (VISA) NRS22) were ≤ 0.5, 8 and 8, respectively.

`Cc1cc(-c2ccccc2)cc(-c2ccccc2)[n+]1C` [Z56760026, 1,2-Dimethyl-4,6-diphenylpyridin-1-ium]: the equilibrium dissociation constant (Kd) in data set [1] (read-out: Lipid II binding Kd) was determined as 37 µM.
